The target of experiment [1] is T1, NAD-dependent protein deacetylase sirtuin-1 (Homo sapiens) (UniProt Q96EB6).
T1 sequence (whole entry): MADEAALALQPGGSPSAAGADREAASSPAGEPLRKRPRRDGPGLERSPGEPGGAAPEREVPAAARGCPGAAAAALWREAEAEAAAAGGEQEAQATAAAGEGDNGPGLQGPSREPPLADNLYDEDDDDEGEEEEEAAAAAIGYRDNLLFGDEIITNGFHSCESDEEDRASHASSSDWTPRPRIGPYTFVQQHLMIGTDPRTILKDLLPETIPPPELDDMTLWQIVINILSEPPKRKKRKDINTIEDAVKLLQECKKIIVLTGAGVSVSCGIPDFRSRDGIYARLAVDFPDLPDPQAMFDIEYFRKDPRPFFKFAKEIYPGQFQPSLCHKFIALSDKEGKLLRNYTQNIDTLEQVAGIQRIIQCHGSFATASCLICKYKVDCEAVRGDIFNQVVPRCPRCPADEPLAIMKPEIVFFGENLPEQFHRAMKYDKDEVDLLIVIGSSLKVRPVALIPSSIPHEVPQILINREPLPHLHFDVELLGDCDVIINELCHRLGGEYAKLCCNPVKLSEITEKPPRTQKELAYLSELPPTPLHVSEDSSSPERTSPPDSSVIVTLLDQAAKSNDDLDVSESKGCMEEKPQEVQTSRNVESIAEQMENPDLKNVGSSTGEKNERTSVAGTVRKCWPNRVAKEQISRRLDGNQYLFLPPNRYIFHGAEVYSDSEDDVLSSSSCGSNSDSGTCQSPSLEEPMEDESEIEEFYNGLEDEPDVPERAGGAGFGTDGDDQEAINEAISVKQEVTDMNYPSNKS
Description: Inhibition of His-tagged human recombinant SIRT1 expressed in Escherichia coli at 20 uM using Cbz-Lys(Ac)-AMC as substrate by fluorescence assay. The gist of the method:
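Fluorescence deacetylase assay with in-house Cbz-Lys(Ac)-AMC substrate. Values are means of three experiments on racemic material. Single-point lines were tested at 20 µM, and less than 20% inhibition was scored as no inhibition.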

Experiment [2] addresses T2, Protein deacetylase HDAC6 (Homo sapiens) (UniProt Q9UBN7).
T2 sequence (whole entry): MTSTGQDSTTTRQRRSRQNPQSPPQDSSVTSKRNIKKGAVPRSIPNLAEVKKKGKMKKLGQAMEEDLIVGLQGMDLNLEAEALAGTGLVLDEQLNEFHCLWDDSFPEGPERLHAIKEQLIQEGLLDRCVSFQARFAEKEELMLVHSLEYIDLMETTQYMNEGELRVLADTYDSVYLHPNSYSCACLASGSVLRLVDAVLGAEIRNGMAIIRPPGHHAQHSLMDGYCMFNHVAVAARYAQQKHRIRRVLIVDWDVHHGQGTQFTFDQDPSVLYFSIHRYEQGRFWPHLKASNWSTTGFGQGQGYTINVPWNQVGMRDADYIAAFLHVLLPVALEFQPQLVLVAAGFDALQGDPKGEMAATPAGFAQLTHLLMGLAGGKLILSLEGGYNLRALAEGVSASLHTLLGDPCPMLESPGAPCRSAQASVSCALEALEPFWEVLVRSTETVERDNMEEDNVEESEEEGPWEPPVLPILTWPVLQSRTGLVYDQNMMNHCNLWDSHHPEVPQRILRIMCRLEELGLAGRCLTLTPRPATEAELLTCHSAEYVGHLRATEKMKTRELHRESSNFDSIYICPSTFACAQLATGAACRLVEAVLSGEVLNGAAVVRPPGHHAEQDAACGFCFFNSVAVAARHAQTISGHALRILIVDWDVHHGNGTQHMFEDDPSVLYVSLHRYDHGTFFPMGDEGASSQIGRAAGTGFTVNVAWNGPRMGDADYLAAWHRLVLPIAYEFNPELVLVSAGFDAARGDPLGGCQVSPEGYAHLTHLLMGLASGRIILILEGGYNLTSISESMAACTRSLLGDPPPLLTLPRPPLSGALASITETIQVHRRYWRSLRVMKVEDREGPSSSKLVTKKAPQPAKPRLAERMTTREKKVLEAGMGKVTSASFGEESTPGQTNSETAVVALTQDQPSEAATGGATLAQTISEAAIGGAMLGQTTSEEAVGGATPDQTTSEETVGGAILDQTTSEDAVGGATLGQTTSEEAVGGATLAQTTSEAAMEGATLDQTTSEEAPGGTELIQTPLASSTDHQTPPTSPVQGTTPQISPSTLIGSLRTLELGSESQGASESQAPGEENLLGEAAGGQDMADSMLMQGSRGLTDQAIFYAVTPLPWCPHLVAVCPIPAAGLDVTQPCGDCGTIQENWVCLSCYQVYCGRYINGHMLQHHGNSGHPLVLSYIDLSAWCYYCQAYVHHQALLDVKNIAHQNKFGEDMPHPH
Description: Inhibition of HDAC6 (unknown origin).

A further experiment deals with Histone deacetylase 2 (Homo sapiens, UniProt Q92769). As to the kind of experiment: Inhibition of HDAC2 (unknown origin).
Histone deacetylase 2, sequence (Q92769 whole entry): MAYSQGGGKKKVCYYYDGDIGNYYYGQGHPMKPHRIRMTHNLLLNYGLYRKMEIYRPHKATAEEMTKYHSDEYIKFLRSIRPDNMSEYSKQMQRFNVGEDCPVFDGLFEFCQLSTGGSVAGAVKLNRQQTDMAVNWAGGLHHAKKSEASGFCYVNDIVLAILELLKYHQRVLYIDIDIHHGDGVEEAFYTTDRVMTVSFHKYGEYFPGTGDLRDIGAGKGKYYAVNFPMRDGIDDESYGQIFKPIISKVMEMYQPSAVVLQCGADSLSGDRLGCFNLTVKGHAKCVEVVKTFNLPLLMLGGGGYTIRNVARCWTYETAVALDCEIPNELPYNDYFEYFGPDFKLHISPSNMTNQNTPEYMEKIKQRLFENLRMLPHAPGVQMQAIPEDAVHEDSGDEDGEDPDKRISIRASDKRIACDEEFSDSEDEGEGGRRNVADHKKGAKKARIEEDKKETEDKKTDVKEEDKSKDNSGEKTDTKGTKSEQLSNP
Experiment [3] has as its target T3, Histone deacetylase 8 (Homo sapiens) (UniProt Q9BY41).
T3 sequence (whole entry): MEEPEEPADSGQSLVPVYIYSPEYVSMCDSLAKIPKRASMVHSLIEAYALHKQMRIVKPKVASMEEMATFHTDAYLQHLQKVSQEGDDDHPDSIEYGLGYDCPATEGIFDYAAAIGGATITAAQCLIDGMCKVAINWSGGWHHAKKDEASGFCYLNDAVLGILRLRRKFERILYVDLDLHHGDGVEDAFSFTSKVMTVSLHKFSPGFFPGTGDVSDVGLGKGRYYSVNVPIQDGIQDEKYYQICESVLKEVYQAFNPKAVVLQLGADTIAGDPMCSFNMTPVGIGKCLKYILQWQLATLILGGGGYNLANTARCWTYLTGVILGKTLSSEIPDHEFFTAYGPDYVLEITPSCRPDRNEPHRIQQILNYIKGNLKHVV
Description: Inhibition of HDAC8 (unknown origin).

Another experiment concerns the target Histone deacetylase 1 (Homo sapiens, UniProt Q13547). Description: Inhibition of HDAC1 (unknown origin).

Data on 14 compounds can be found in ChEMBL document CHEMBL3425433, “Discovery of bicyclic pyrazoles as class III histone deacetylase SIRT1 and SIRT2 inhibitors” (Bioorg Med Chem Lett, 2015).

Activity calls are given as the source filed them. No cut-off for these calls is given here.

Histone deacetylase 1, sequence (Q13547 whole entry): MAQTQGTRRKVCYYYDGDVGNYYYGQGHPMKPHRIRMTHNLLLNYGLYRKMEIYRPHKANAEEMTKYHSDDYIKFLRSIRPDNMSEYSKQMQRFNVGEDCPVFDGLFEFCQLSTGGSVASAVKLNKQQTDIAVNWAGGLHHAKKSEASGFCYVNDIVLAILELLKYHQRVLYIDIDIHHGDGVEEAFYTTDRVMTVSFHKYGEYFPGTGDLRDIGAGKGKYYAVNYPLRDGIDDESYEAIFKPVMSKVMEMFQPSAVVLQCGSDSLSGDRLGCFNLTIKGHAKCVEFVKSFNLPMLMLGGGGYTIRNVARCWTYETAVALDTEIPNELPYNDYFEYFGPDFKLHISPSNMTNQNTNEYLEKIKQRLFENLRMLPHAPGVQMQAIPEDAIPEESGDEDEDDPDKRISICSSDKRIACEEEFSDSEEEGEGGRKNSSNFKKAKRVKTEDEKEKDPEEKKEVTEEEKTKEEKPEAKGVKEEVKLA

As a reminder, the inhibition is the change of the read-out against control, counted positive when it falls. `CC1(C)Cc2c(-c3cc4ccccc4s3)n[nH]c2C(C(N)=O)C1` (racemic): in experiment [1], the inhibition was found to be 53%. The inhibition entry (in experiment [2]; at Histone deacetylase 2; in experiment [3]; on Histone deacetylase 1) was “inactive” throughout.
For the compound `NC(=O)C1CC2(Cc3c(-c4ccc(Cl)cc4)n[nH]c31)OCCO2` (racemic), the inhibition in experiment [1] is less than 20%. Moreover, the inhibition entry (in experiment [2]; at Histone deacetylase 2; in experiment [3]; on Histone deacetylase 1) was “inactive” each time.
For the compound `NC(=O)C1CCCc2c(-c3cc4ccccc4[nH]3)n[nH]c21` (racemic), the inhibition in experiment [1] is 46%. Moreover, the inhibition result (in experiment [2]; at Histone deacetylase 2; in experiment [3]; at Histone deacetylase 1) was “inactive” each time.
As for `NC(=O)C1CCCc2c(-c3cc4cc(Br)ccc4s3)n[nH]c21` (racemic), the inhibition in experiment [1] is 38%. Besides, the inhibition result (in experiment [2]; at Histone deacetylase 2; in experiment [3]; on Histone deacetylase 1) was “inactive” throughout.
On to `NC(=O)C1CCCc2c(-c3ccc(F)cc3)n[nH]c21` (racemic), for which, in experiment [1], the inhibition amounted to 42%. For the same compound, the inhibition entry (in experiment [2]; on Histone deacetylase 2; in experiment [3]; at Histone deacetylase 1) was “inactive” each time.
With `CNC(=O)C1CCCc2c(-c3ccc(Cl)cc3)n[nH]c21` (racemic), the inhibition in experiment [1] is less than 20%. Further, the inhibition entry (in experiment [2]; on Histone deacetylase 2; in experiment [3]; on Histone deacetylase 1) was “inactive” each time.
With `Cn1c(-c2n[nH]c3c2CCCC3C(N)=O)cc2cc(Cl)ccc21` (racemic), in experiment [1], the inhibition is 31%. For the same compound, the inhibition result (in experiment [2]; on Histone deacetylase 2; in experiment [3]; at Histone deacetylase 1) was “inactive” each time.
In the case of `CC1(C)Cc2c(-c3ccc(Cl)c(Cl)c3)n[nH]c2C(C(N)=O)C1` (racemic), in experiment [1], the inhibition was 23%. Also, the inhibition result (in experiment [2]; at Histone deacetylase 2; in experiment [3]; at Histone deacetylase 1) was “inactive” in each case.
As to `NC(=O)C1CCCc2c(-c3cccc(Cl)c3)n[nH]c21` (racemic), the inhibition in experiment [1] was 27%. The inhibition entry (in experiment [2]; at Histone deacetylase 2; in experiment [3]; at Histone deacetylase 1) was “inactive” each time.
`NC(=O)C1CCCc2c(-c3ccccc3)n[nH]c21` (racemic): the inhibition in experiment [1] stood at 44%. The inhibition entry (in experiment [2]; at Histone deacetylase 2; in experiment [3]; on Histone deacetylase 1) was “inactive” in each case.
`NC(=O)C1CC(c2ccccc2)Cc2c(-c3ccc(Cl)cc3)n[nH]c21` (mixture of isomers): the inhibition in experiment [1] was 59%. Further, the inhibition entry (in experiment [2]; on Histone deacetylase 2; in experiment [3]; on Histone deacetylase 1) was “inactive” throughout.
Take `NC(=O)C1CCCc2c(-c3ccc(Cl)cc3Cl)n[nH]c21` (racemic): in experiment [1], the inhibition amounted to 24%. Besides, the inhibition entry (in experiment [2]; on Histone deacetylase 2; in experiment [3]; on Histone deacetylase 1) was “inactive” in each case.
As to `NC(=O)C1Cc2ccccc2Cc2c(-c3ccc(Cl)cc3)n[nH]c21` (racemic), the inhibition in experiment [1] worked out at 42%. The inhibition entry (in experiment [2]; at Histone deacetylase 2; in experiment [3]; on Histone deacetylase 1) was “inactive” throughout.
Consider `Cn1cc(-c2n[nH]c3c2CCCC3C(N)=O)c2ccccc21` (racemic), for which the inhibition in experiment [1] is less than 20%. In addition, the inhibition entry (in experiment [2]; at Histone deacetylase 2; in experiment [3]; at Histone deacetylase 1) was “inactive” each time.
